The values that follow come from ChEMBL document CHEMBL1124155, “Synthesis and dopamine agonist and antagonist effects of (R)-(-)- and (S)-(+)-11-hydroxy-N-n-propylnoraporphine” (J Med Chem, 1988).

One assay addresses D(2) dopamine receptor (Rattus norvegicus, UniProt P61169). The assay can be described thus: Binding affinity against Dopamine receptor D2 from rat brain corpus striatal preparations using [3H]spiperone.
The target in a further assay is Dopamine receptor. The assay can be described thus: Binding affinity against dopamine agonist sites from rat brain corpus striatal preparations using [3H]ADTN.
For a further assay, the target named is D(1A) dopamine receptor (Rattus norvegicus, UniProt P18901). The assay can be described thus: Binding affinity against Dopamine receptor D1 from rat brain corpus striatal preparations using [3H]SCH-23390.
In assay [1] the test system is Rattus norvegicus. The assay can be described thus: Stereotyped behavior in rat induced by Aporphines after ip administration at 0 mg/kg dose. It counts as functional. Conditions: route intraperitoneal. The essentials:
(§1)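 Aporphine given ip to rats (doses 0.3–3.0 mg/kg; saline as 0). Stereotyped behavior rated every 10 min for 1 h. Mean stereotypy score, maximum 18.0, ± SEM, N = 6. Student's t test, p < 0.05.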

Assay [2] has as its system Rattus norvegicus. The assay can be described thus: Effect (0.3 mg/kg) on motor arousal induced by apomorphine. It is filed as functional. The essentials: (§2)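 Rats received test enantiomer ip immediately before apomorphine (0.3 mg/kg). They were then placed in a microcomputer-controlled electronic activity monitor for 1 h. Read-out was activity counts per hour, mean ± SEM, N = 6. Comparison was against a saline + apomorphine control by Student's t test.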

Assay [3] deals with Rattus norvegicus. The assay can be described thus: Stereotyped behavior in rat induced by Aporphines after ip administration at 1.0 mg/kg dose. It counts as functional. Conditions: route intraperitoneal. The essentials: as §1
Assay [4] has as its system Rattus norvegicus. The assay can be described thus: Stereotyped behavior in rat induced by Aporphines after ip administration at 0.3 mg/kg dose. It counts as functional. Conditions: route intraperitoneal. The essentials: as §1
Assay [5] deals with Rattus norvegicus. The assay can be described thus: Stereotyped behavior in rat induced by Aporphines after ip administration at 3.0 mg/kg dose. It is filed as functional. Conditions: route intraperitoneal. The essentials:
as §1

The subject of assay [6] is Rattus norvegicus. The assay can be described thus: Effect on motor arousal induced by apomorphine (0.3 mg/kg) expressed as percent control. It is filed as functional. The method in brief:
as §2

Assay [7] deals with Rattus norvegicus. The assay can be described thus: Effect (3 mg/kg) on motor arousal induced by apomorphine. It counts as functional. The essentials:
as §2

The subject of assay [8] is Rattus norvegicus. The assay can be described thus: Effect (3 mg/kg) on motor arousal induced by apomorphine (0.3 mg/kg) expressed as percent control. It is filed as functional. The essentials:
as §2

In assay [9] the test system is Rattus norvegicus. The assay can be described thus: Effect (10 mg/kg) on motor arousal induced by apomorphine (0.3 mg/kg) expressed as percent control. It is filed as functional. The essentials: as §2
For assay [10], the system named is Rattus norvegicus. The assay can be described thus: Effect (1 mg/kg) on motor arousal induced by apomorphine (0.3 mg/kg) expressed as percent control. It is filed as functional. The method in brief:
as §2

The subject of assay [11] is Rattus norvegicus. The assay can be described thus: Effect (3 mg/kg) on motor arousal induced by apomorphine (0.3 mg/kg). It is filed as functional. The method in brief:
as §2

The subject of assay [12] is Rattus norvegicus. The assay can be described thus: Effect (1 mg/kg) on motor arousal induced by apomorphine (0.3 mg/kg). It is filed as functional. The essentials: as §2

The Ki is the equilibrium dissociation constant of an inhibitor or competing ligand from its target. Higher therefore signals a looser hold on the target.

D(2) dopamine receptor, sequence (P61169 whole entry): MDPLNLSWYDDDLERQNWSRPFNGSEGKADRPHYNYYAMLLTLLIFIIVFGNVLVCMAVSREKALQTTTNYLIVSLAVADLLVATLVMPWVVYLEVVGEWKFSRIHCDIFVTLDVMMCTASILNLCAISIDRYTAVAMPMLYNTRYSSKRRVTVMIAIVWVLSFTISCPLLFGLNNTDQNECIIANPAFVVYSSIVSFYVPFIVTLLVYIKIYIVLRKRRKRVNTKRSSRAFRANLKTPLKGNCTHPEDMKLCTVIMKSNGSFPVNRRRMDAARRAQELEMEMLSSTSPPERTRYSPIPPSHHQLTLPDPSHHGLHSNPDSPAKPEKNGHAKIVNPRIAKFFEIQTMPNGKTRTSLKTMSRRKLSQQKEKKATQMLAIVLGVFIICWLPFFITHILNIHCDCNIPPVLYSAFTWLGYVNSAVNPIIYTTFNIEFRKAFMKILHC
D(1A) dopamine receptor, sequence (P18901 whole entry): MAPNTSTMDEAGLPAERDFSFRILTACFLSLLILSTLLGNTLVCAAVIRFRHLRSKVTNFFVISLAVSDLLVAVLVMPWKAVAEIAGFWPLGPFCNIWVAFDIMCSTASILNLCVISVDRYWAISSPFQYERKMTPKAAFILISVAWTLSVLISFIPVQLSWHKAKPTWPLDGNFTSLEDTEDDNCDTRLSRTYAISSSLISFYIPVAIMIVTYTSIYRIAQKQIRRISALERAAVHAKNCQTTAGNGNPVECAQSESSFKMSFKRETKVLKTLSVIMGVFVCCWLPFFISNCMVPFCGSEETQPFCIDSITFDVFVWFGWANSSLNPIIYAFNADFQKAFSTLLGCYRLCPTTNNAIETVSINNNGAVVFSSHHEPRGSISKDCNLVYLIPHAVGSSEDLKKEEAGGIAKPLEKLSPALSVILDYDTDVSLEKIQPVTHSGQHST

Consider `CCCN1CCc2cccc3c2[C@@H]1Cc1ccccc1-3`, for which the Ki was 115 nM on D(2) dopamine receptor, 278 nM on Dopamine receptor and 1340 nM at D(1A) dopamine receptor.
Consider `CN1CCc2cccc3c2[C@H]1Cc1ccc(O)c(O)c1-3` [APOMORPHINE], for which the Activity in the assay on Rattus norvegicus [1] is 0.8; with Rattus norvegicus [2], 505; in the assay on Rattus norvegicus [3], 12.7; in the assay on Rattus norvegicus [4], 9.7; in the assay on Rattus norvegicus [5] it was 17.5. Besides, in the assay on Rattus norvegicus [6], the Control was 100%.
Regarding `CCCN1CCc2cccc3c2[C@H]1Cc1cccc(O)c1-3`, the Activity with Rattus norvegicus [7] came out at 764; in the assay with Rattus norvegicus [1], 0.8; in the assay on Rattus norvegicus [3], 9.5; with Rattus norvegicus [4], 5.7; with Rattus norvegicus [5], 13.8. For the same molecule, the Control in the assay on Rattus norvegicus [8] came out at 151%.
Take `CCCN1CCc2cccc3c2[C@H]1Cc1ccccc1-3`: the Ki at D(2) dopamine receptor turned out to be 2.4 nM; on Dopamine receptor, 1.1 nM; on D(1A) dopamine receptor, 340 nM.
For the molecule `CCCN1CCc2cccc3c2[C@@H]1Cc1cccc(O)c1-3`, the Activity with Rattus norvegicus [1] turned out to be 0.8; with Rattus norvegicus [3], 1.7; with Rattus norvegicus [4], 0.6; with Rattus norvegicus [11] it was 218; in the assay on Rattus norvegicus [12], 410; in the assay on Rattus norvegicus [5], 1.3. The Control was 21% in the assay on Rattus norvegicus [9], 81% in the assay on Rattus norvegicus [10] and 43% in the assay on Rattus norvegicus [8].
